Published values pooled from the literature.
Each line is one published result; the experiments were not run side by side.
Target: Calcium/calmodulin-dependent protein kinase kinase 1 (CAMKK1, Homo sapiens, UniProt Q8N5S9)

SMILES | assay | conditions | remaining binding
c1cnn2ncc(-c3ccnc(N4CCC45COC5)n3)c2c1 | binding | 1 µM | 97%
C[C@@H](c1ccc(-n2cnc3c(N)ncnc32)cc1)N1CCc2nn(C)c(Cc3ccccc3)c2C1=O | binding, competition with immobilised ligand | 0.1 µM | 100%
CN(c1nccc(-c2cnn3ncccc23)n1)C1CC1 | binding | 1 µM | 100%
COc1ncc2cc3ccccc3nc2c1C#N | cell-free assay, competition with immobilised ligand | 5 µM | 87%
N[C@H]1CCN(c2nccc(-c3cnn4ncccc34)n2)C1 | binding | 1 µM | 100%
CNC(=O)[C@@H]1CC[C@@H](n2c(-c3ccc4cnccc4c3)nc3ccc(C(=O)NCc4cccc(C(N)=O)c4)cc32)C1 | binding, competition with immobilised ligand | 1 µM | 94%
CNCc1ccccc1-c1csc([C@H](C)Nc2nc(C)nc3cc(OC)c(OC)cc23)c1 | cell-free assay, competition with immobilised ligand | 1 µM | 99%
CN(CCCC(F)(F)F)c1nccc(-c2cnn3ncccc23)n1 | binding | 1 µM | 100%
O=C(NCCCN1CCOCC1)c1ccc(Nc2nccc(-c3cc4ccccc4s3)n2)cc1 | binding, competition with immobilised ligand | 1 µM | 80%
CN(C)c1ncc(F)c(-c2cnn3ncccc23)n1 | binding | 1 µM | 90%
CNC(=O)c1ccc(Nc2ncc(C(F)(F)F)c(NCc3nccnc3N(C)S(C)(=O)=O)n2)cc1 | cell-free assay, competition with immobilised ligand | 0.1 µM | 75%
C[C@H]1CCN(c2nccc(-c3cnn4ncccc34)n2)C1 | binding | 1 µM | 91%
CC(=O)Nc1c(C(C)=O)c(=O)n(C)c2nc(-c3ccc(Cl)cc3Cl)c(-c3ccc(Cl)cc3)cc12 | cell-free assay, competition with immobilised ligand | 1 µM | 100%
O=C(Nc1c[nH]nc1C(=O)NC1CCNCC1)c1cc(F)cc(F)c1 | binding, competition with immobilised ligand | 1 µM | 90%
O=C(Nc1cnc(Oc2ccc(F)cc2)nc1)N1CCc2ncccc2[C@@H]1c1ccc(F)cc1 | cell-free assay, competition with immobilised ligand | 1 µM | 92%
O=C(c1ccc(Nc2ncc(Cl)c(-c3cc4ccccc4s3)n2)cc1)N1CCC(N2CCCC2)CC1 | binding, competition with immobilised ligand | 1 µM | 91%
Cc1cc(C)c(-n2ccn3nc(-c4cccnc4)cc23)cc1NC(=O)c1cc(C#N)cc(S(F)(F)(F)(F)F)c1 | cell-free assay, competition with immobilised ligand | 0.1 µM | 93.6%
F[C@@H]1CCN(c2nccc(-c3cnn4ncccc34)n2)C1 | binding | 1 µM | 100%
Cc1noc([C@H]2C[C@@H](c3ccc(C(F)(F)F)cc3)CN(C(=O)N3CCS(=O)(=O)C3)C2)n1 | cell-free assay, competition with immobilised ligand | 1 µM | 100%
O=C(c1ccc(Nc2nccc(-c3cc4ccccc4s3)n2)cc1)N1CCC(N2CCCC2)CC1 | binding, competition with immobilised ligand | 1 µM | 93%
O=C(O)[C@@H]1[C@@H](Cn2nnc3ccccc3c2=O)CC[C@H]1C(=O)c1ccc(OCCC2CCOCC2)cc1 | cell-free assay, competition with immobilised ligand | 1 µM | 100%
CCN1CCN(Cc2ccc(C(=O)Nc3ccc(C)c(Oc4ccc5c(c4)CC(=O)N5)c3)cc2C(F)(F)F)CC1 | binding, competition with immobilised ligand | 1 µM | 100%
